In brackets after ≈: the same amount, converted by molar mass. Activity calls are given as the source filed them. No cut-off for these calls is given here.
Legend:
Candida parapsilosis [1] = test: Antifungal activity against Candida parapsilosis ATCC 90018 assessed as reduction in fungal cell growth incubated for 24 hrs by MTT based broth double dilution method; format: functional; conditions: Lodderomyces parapsilosis, ATCC 90018, 24 h
Procedure, shortened: (§1)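 Broth double-dilution in Casitone broth. Starter cultures were grown 24 or 48 h at 37 °C, 5% CO₂, diluted 1:100, and added to serial two-fold dilutions at 64 to 0.007 µg/mL. Final inoculum was 5 x 10^4 to 5 x 10^5 CFU/mL; DMSO was 0.0012–1.3%. Plates were incubated at 37 °C, 5% CO₂, then MTT was added for 2 h. MIC followed CLSI M27-A3. Triplicates, two independent experiments.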

[2] = Cytotoxicity against human HepG2 cells assessed as reduction in cell viability at 5 to 50 uM incubated for 24 hrs by XTT assay relative to control; format: cell-based; conditions: read-out: INH
Procedure, shortened: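 HepG2 cells were maintained in RPMI with 15% FBS, 1% NEAA, 1% pyruvate and pen-strep-nystatin at 37 °C and 5% CO2. 4000 cells/well were plated on poly-D-lysine coating and given fresh medium after 24 h. Compounds were dosed at 5–50 µM from 1 mM stocks in 10% DMSO/0.3% Tween/PBS and incubated 24 h. Viability was read by XTT (2 h, 37 °C) at 475 nm against 660 nm.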

Candida albicans [3] = test: Antifungal activity against Candida albicans ATCC 90028 assessed as reduction in fungal cell growth incubated for 48 hrs by MTT based broth double dilution method; format: functional; conditions: ATCC 90028, 48 h; procedure, shortened: as §1
Candida albicans [4] = test: Antifungal activity against Candida albicans P-87 assessed as reduction in fungal cell growth incubated for 24 hrs by MTT based broth double dilution method; format: functional; conditions: P-87, 24 h; procedure, shortened: as §1
Candida albicans [5] = test: Antifungal activity against Candida albicans SN152 assessed as reduction in fungal cell growth incubated for 48 hrs by MTT based broth double dilution method; format: functional; conditions: SN152, 48 h; procedure, shortened: as §1
[6] = tested on: Meyerozyma guilliermondii; test: Antifungal activity against Candida guilliermondii T-47 assessed as reduction in fungal cell growth incubated for 24 hrs by MTT based broth double dilution method; format: functional; conditions: T-47, 24 h; procedure, shortened: as §1
HepG2 = test: Cytotoxicity against human HepG2 cells assessed as reduction in cell viability at 5 to 50 uM incubated for 24 hrs by XTT assay; format: cell-based; conditions: hepg2, 24 h
Procedure, shortened: (§2)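 HEK-293T were grown in DMEM with 10% FBS; HepG2 in RPMI with 15% FBS; both at 37 °C, 5% CO₂. Cells (4000 HepG2 or 7000 HEK-293T per well) were seeded on poly-D-lysine wells. After 24 h the medium was renewed and compounds added at 5–50 µM from 1 mM stocks in 10% DMSO/0.3% Tween/PBS. After 24 h more, XTT was added for 2 h at 37 °C; absorbance was read at 475 nm against 660 nm reference.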

Nakaseomyces glabratus [7] = test: Antifungal activity against Candida glabrata ATCC 66032 assessed as reduction in fungal cell growth incubated for 48 hrs by MTT based broth double dilution method; format: functional; conditions: ATCC 66032, 48 h; procedure, shortened: as §1
Candida albicans [8] = test: Antifungal activity against Candida albicans SN152 assessed as reduction in fungal cell growth incubated for 24 hrs by MTT based broth double dilution method; format: functional; conditions: SN152, 24 h; procedure, shortened: as §1
Candida dubliniensis = test: Antifungal activity against Candida dubliniensis T-99 assessed as reduction in fungal cell growth incubated for 24 hrs by MTT based broth double dilution method; format: functional; conditions: T-99, 24 h; procedure, shortened: as §1
Candida albicans [9] = test: Antifungal activity against Candida albicans SN152 assessed as zone inhibition at 25 ug incubated for 24 hrs by disk diffusion method; format: functional, organism-based
Procedure, shortened: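 Strains were streaked on YPD agar and grown at 30 °C: 24 h for parental SN152, 48 h for the erg11ΔΔ erg3ΔΔ mutant. Colonies were suspended in PBS and adjusted to OD 0.02 (SN152) or 0.03 (mutant), then spread on Casitone plates. A 6-mm disk loaded with 25 µg compound was placed centrally. Plates were incubated at 30 °C and photographed after 24 h.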

Candida albicans [10] = test: Antifungal activity against Candida albicans ATCC 90028 assessed as reduction in fungal cell growth incubated for 24 hrs by MTT based broth double dilution method; format: functional; conditions: ATCC 90028, 24 h; procedure, shortened: as §1
[11] = Cytotoxicity against human HEK293T cells assessed as reduction in cell viability at 5 to 50 uM incubated for 24 hrs by XTT assay relative to control; format: cell-based, HEK-293T; conditions: HEK293T cells, read-out: INH
Procedure, shortened: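 HEK-293T cells were grown in DMEM with 10% FBS, 1% NEAA, 1% pyruvate and pen-strep-nystatin at 37 °C and 5% CO2. 7000 cells/well were seeded on poly-D-lysine-coated wells. After 24 h the medium was renewed and compounds were added at 5–50 µM from 1 mM stocks in 10% DMSO/0.3% Tween/PBS. After 24 h, XTT was added for 2 h at 37 °C, with absorbance read at 475 nm (reference 660 nm).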

Candida parapsilosis [12] = test: Antifungal activity against Candida parapsilosis ATCC 22019 assessed as reduction in fungal cell growth incubated for 24 hrs by MTT based broth double dilution method; format: functional; conditions: Lodderomyces parapsilosis, ATCC 22019, 24 h; procedure, shortened: as §1
Nakaseomyces glabratus [13] = test: Antifungal activity against Candida glabrata 192 assessed as reduction in fungal cell growth incubated for 24 hrs by MTT based broth double dilution method; format: functional; conditions: Nakaseomyces glabratus, 192, 24 h; procedure, shortened: as §1
Nakaseomyces glabratus [14] = test: Antifungal activity against Candida glabrata 192 assessed as reduction in fungal cell growth incubated for 48 hrs by MTT based broth double dilution method; format: functional; conditions: Nakaseomyces glabratus, 192, 48 h; procedure, shortened: as §1
Nakaseomyces glabratus [15] = test: Antifungal activity against Candida glabrata ATCC 2001 assessed as reduction in fungal cell growth incubated for 24 hrs by MTT based broth double dilution method; format: functional; conditions: ATCC 2001, 24 h; procedure, shortened: as §1
Nakaseomyces glabratus [16] = test: Antifungal activity against Candida glabrata ATCC 66032 assessed as reduction in fungal cell growth incubated for 24 hrs by MTT based broth double dilution method; format: functional; conditions: ATCC 66032, 24 h; procedure, shortened: as §1
HEK-293T = test: Cytotoxicity against human HEK293T cells assessed as reduction in cell viability at 5 to 50 uM incubated for 24 hrs by XTT assay; format: cell-based; procedure, shortened: as §2
Candida albicans [17] = test: Antifungal activity against ERG11/ERG3 knocked out Candida albicans SN152 assessed as zone of inhibition at 25 ug […] by disk diffusion method; format: functional, organism-based

Structure (SMILES)	MIC (Candida parapsilosis [1]) [ng/mL]	cytotoxicity at 24 h, up to 50 µM [2] [%]	MIC (Candida albicans [3]) [ng/mL]	MIC (Candida albicans [4]) [ng/mL]	MIC (Candida albicans [5]) [ng/mL]	MIC [6] [ng/mL]	Activity (HepG2)	MIC (Nakaseomyces glabratus [7]) [ng/mL]	MIC (Candida albicans [8]) [ng/mL]	MIC (Candida dubliniensis) [ng/mL]	inhibition zone (IZ) (Candida albicans [9])	MIC (Candida albicans [10]) [ng/mL]	cytotoxicity at 24 h, up to 50 µM [11] [%]	MIC (Candida parapsilosis [12]) [ng/mL]	MIC (Nakaseomyces glabratus [13]) [ng/mL]	MIC (Nakaseomyces glabratus [14]) [ng/mL]	MIC (Nakaseomyces glabratus [15]) [ng/mL]	MIC (Nakaseomyces glabratus [16]) [ng/mL]	Activity (HEK-293T)	inhibition zone (IZ) (Candida albicans [17])
CC(=O)N1CCN(c2ccc(OCC3COC(Cn4ccnc4)(c4ccc(Cl)cc4Cl)O3)cc2)CC1 (racemic) [KETOCONAZOLE]	7 (≈ 0.0132 µM)	< 40	7 (≈ 0.0132 µM)	7 (≈ 0.0132 µM)	7 (≈ 0.0132 µM)	7 (≈ 0.0132 µM)	Toxic	4000 (≈ 7.53 µM)	7 (≈ 0.0132 µM)	7 (≈ 0.0132 µM)	Active	7 (≈ 0.0132 µM)	< 40	7 (≈ 0.0132 µM)	60 (≈ 0.113 µM)	125 (≈ 0.235 µM)	1000 (≈ 1.88 µM)	1000 (≈ 1.88 µM)	Toxic	Active
Clc1ccccc1C(c1ccccc1)(c1ccccc1)n1ccnc1 [CLOTRIMAZOLE]	7 (≈ 0.0203 µM)		7 (≈ 0.0203 µM)	7 (≈ 0.0203 µM)	7 (≈ 0.0203 µM)	7 (≈ 0.0203 µM)			7 (≈ 0.0203 µM)	7 (≈ 0.0203 µM)		7 (≈ 0.0203 µM)		7 (≈ 0.0203 µM)	60 (≈ 0.174 µM)	250 (≈ 0.725 µM)	500 (≈ 1.45 µM)			
Clc1ccc(COC(Cn2ccnc2)c2ccc(Cl)cc2Cl)c(Cl)c1 (stereo unspecified) [MICONAZOLE]	60 (≈ 0.144 µM)		15 (≈ 0.036 µM)	7 (≈ 0.0168 µM)	15 (≈ 0.036 µM)	60 (≈ 0.144 µM)		4000 (≈ 9.61 µM)	7 (≈ 0.0168 µM)	60 (≈ 0.144 µM)	Active	7 (≈ 0.0168 µM)		3 (≈ 0.00721 µM)	60 (≈ 0.144 µM)	125 (≈ 0.3 µM)	1000 (≈ 2.4 µM)	2000 (≈ 4.81 µM)		Active
CC[C@@H]([C@H](C)O)n1ncn(-c2ccc(N3CCN(c4ccc(OC[C@@H]5CO[C@@](Cn6cncn6)(c6ccc(F)cc6F)C5)cc4)CC3)cc2)c1=O [POSACONAZOLE]	15 (≈ 0.0214 µM)	< 40	7 (≈ 0.00999 µM)	7 (≈ 0.00999 µM)	7 (≈ 0.00999 µM)	30 (≈ 0.0428 µM)	Toxic	> 64000	7 (≈ 0.00999 µM)	30 (≈ 0.0428 µM)		7 (≈ 0.00999 µM)	< 40	30 (≈ 0.0428 µM)	125 (≈ 0.178 µM)	125 (≈ 0.178 µM)	1000 (≈ 1.43 µM)	1000 (≈ 1.43 µM)	Toxic	
